# Measured values gathered from unrelated publications.
# Target: Phosphorylase b kinase gamma catalytic chain, liver/testis isoform (PHKG2, Homo sapiens, UniProt P15735)
# One construct used (P15735 1-406): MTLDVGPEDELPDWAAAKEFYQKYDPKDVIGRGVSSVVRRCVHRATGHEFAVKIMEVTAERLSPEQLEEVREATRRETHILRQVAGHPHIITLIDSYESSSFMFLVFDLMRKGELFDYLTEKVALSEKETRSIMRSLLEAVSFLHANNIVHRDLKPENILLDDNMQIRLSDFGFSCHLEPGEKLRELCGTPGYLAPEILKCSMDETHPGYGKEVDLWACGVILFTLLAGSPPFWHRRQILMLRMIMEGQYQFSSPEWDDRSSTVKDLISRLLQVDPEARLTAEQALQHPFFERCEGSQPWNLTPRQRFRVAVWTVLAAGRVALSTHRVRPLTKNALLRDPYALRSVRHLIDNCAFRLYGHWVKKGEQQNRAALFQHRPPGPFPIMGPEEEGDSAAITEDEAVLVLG
Structure (SMILES),assay,system,setting,endpoint,result
Cc1ccc(Nc2nccc(N(C)c3ccc4c(C)n(C)nc4c3)n2)cc1S(N)(=O)=O,"enzyme activity, inhibitor",,10 µM,inhibition,-2%
O=C1NC(=O)c2cc(Nc3ccc(F)cc3)c(Nc3ccc(F)cc3)cc21,cell-free assay,,0.5 µM,remaining signal,97.1%
CC(C)(C)c1nc2c(s1)c1nc(N)ncc1c1ccc(NS(=O)(=O)c3c(F)cccc3F)c(F)c12,"enzyme activity, inhibitor, radiometric",,1 µM,remaining activity,92%
COc1ccc2c(c1)O[C@H](c1ccc(OC)c(OC)c1)C[C@@H]2NC(=O)C1(c2ccc3c(c2)OC(F)(F)O3)CC1,"cell-free assay, competition with immobilised ligand",,1 µM,remaining binding,93%
N#CCCc1ccc2c(c1)-c1[nH]c3ccc([N+](=O)[O-])cc3c1CC(=O)N2,cell-free assay,,0.5 µM,remaining signal,99.1%
CCC(=O)N[C@H]1CC[C@@H](C(=O)N(C)c2ccc(-c3nc4ccccc4o3)cc2)C1,"cell-free assay, competition with immobilised ligand",,1 µM,remaining binding,100%
Oc1cccc(-c2nc(N3CCOCC3)c3oc4ncccc4c3n2)c1,cell-free assay,,0.5 µM,remaining signal,99.1%
Cc1cnc(NC2CCOCC2)nc1-n1cnc(C(=O)NC(CN)c2cc(F)cc(Cl)c2)c1 (stereo not drawn),"enzyme activity, inhibitor, radiometric",,1 µM,remaining activity,97%
Cc1ccc(C(=O)NCc2ccsc2)cc1C#Cc1cn(C(C)C)c2ncnc(N)c12,"enzyme activity, inhibitor",,1 µM,activity vs control,110%
CCN(CC)CCNC(=O)c1c(C)[nH]c(/C=C2\C(=O)Nc3ccc(F)cc32)c1C,"enzyme activity, inhibitor",,0.3 µM,inhibition,81%
CNC(=O)c1cc(Oc2ccc(NC(=O)Nc3ccc(Cl)c(C(F)(F)F)c3)cc2)ccn1,cell-free assay,,0.5 µM,remaining signal,91.3%
CCCCNc1ncc2c(-c3ccc(F)cc3)nn(C[C@H]3CC[C@H](N)CC3)c2n1,"target engagement in cells, inhibitor, chemoproteomics",,20 mM,inhibition,-3.3%
CS(=O)(=O)CCNCc1ccc(-c2ccc3ncnc(Nc4ccc(OCc5cccc(F)c5)c(Cl)c4)c3c2)o1,cell-free assay,,0.5 µM,remaining signal,99.5%
CC(=O)N1CCC(c2ccc(C(=O)NC3=NCCN3)cc2C(F)(F)F)CC1,"cell-free assay, competition with immobilised ligand",,1 µM,remaining binding,100%
Cc1ccc(NC(=O)c2ccc(C)c(C(F)(F)F)c2)cc1C#Cc1nn(C2CCC(O)CC2)c2ncnc(N)c12 (stereo not drawn),cell-free assay,,10 µM,remaining signal,113%
CCCCN(CCCC)C(=O)CN1C[C@@H](c2cc(OC)c3c(c2)OCO3)[C@H](C(=O)O)[C@H]1CC(C)(C)CCC,"cell-free assay, competition with immobilised ligand",,1 µM,remaining binding,100%
COc1cc(Cl)c(C(=O)N[C@@H](CN[C@H]2CC[C@@H](N)CC2)Cc2ccc(C#N)cc2)cc1-c1ccc(CN[C@H](C)c2ccc(C)cc2)o1,"enzyme activity, inhibitor",,1 µM,remaining activity,103%
CC/C(=N\NC(=O)NCc1cccc(O)c1)c1ccc(O)c(C)c1O,"enzyme activity, inhibitor",,0.1 µM,inhibition,-2.9%
COCCOc1nc(-c2ccc(Cl)nc2)nc2c1CN(C(=O)c1ncn3ccccc13)CC2,"cell-free assay, competition with immobilised ligand",,0.1 µM,remaining binding,100%
Cc1sc(C(=O)NC2COC2)cc1-n1cc(NC(=O)Nc2c(F)cccc2Cl)cn1,"enzyme activity, inhibitor",,10 µM,remaining activity,88.5%
Cn1nc(C(F)(F)F)cc1-c1cnc(N2CCc3cc(S(=O)(=O)Nc4c(F)cc(Cl)cc4F)cc(N4CCCC4=O)c32)nc1,"cell-free assay, competition with immobilised ligand",,1 µM,remaining binding,96%
COc1cc2ncnc(Nc3ccc(Oc4ccccc4)cc3C)c2cc1OC,"enzyme activity, inhibitor",,1 µM,inhibition,0%
CCCOc1ccc(OC)c(F)c1C(=O)c1ccc(C(=O)N[C@@H]2CNC[C@H]2NC(=O)c2ccc3[nH]ncc3c2)cc1,"enzyme activity, inhibitor",,10 µM,remaining activity,51%
CO[C@@H](C)c1c(Nc2ccc([C@H](N(C)C(=O)C3CCS(=O)(=O)CC3)C(F)(F)F)cc2)cnc2cc(Cl)nn12,"cell-free assay, competition with immobilised ligand",,1 µM,remaining binding,96%
Cc1cc(NC(=O)c2cccc3cc(-c4cccc5[nH]nc(N)c45)ccc23)ccc1F,"enzyme activity, inhibitor",,0.1 µM,activity vs control,87%
CC(C)CC(=O)N1CCc2nc(-c3ccc(Br)cc3)nc(N(C)Cc3ccccc3)c2C1,"cell-free assay, competition with immobilised ligand",,0.1 µM,remaining binding,100%
CCN1CCN(Cc2ccc(NC(=O)c3ccc(C)c(Oc4ccnc5[nH]ccc45)c3)cc2C(F)(F)F)CC1,"target engagement in cells, inhibitor, chemoproteomics",Huh-7,10 µM,inhibition,-12.3%
